# Test results as given in paper PMC7498667 (Neoplasia (New York, N.Y.), 2020).
# Columns and labels:
# [1] = tested on: AR+/ER−/PR− breast cancer; settings: cited from earlier work
# [2] = tested on: 5 AR+ breast cancer cell lines; test: Cell growth inhibition, WST-8 assay, statements for the whole panel; format: cell-based, human; settings: concentrations up to 10 µM, 5 AR+ cell lines
# [3] = tested on: MDA-MB-453, HCC1428 and MCF-7 cells; test: Cell cycle analysis by flow cytometry; format: cell-based, human; settings: 10 µM, 72 h
# In short: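 MDA-MB-453, HCC1428 and MCF-7 cells were treated for 72 h with a concentration range of test compound (AR antagonist comparators at 10 µM), or with 1 µM over a time course. Cells were fixed in 70% ethanol overnight at 4 °C, stained with propidium iodide plus 0.2 mg/ml RNase A for 30 min at room temperature, and cell-cycle distribution was measured by flow cytometry. Data are mean ± SEM.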
# [4] = tested on: MDA-MB-453, HCC1428 and MCF-7 cells; test: Apoptosis analysis by flow cytometry; format: cell-based, human; settings: 10 µM, 3-day treatment
# In short: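 MDA-MB-453, HCC1428 and MCF-7 cells were treated for 72 h with a concentration range of test compound, with AR antagonist comparators at 10 µM. For the time course, MDA-MB-453 and HCC1428 cells received 1 µM. Cells were washed in cold PBS, stained with an apoptosis detection kit and analysed by flow cytometry for percent live and apoptotic cells. Data are mean ± SEM, n=3.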
# [5] = tested on: caspase-8, −9, −3, and −7 and PARP; test: Cleavage of caspases and PARP, Western blot; format: cell-based, human; settings: 1 or 10 µM, MDA-MB-453 and HCC1428, 48 h
# In short: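 MDA-MB-453 and HCC1428 cells were exposed to a concentration range of test compound for 48 h. Cells were lysed in RIPA with protease and phosphatase inhibitors for 30 min on ice. Lysates were run on SDS-PAGE and transferred to PVDF. Membranes were blocked in 5% milk in TBST, probed with primary antibodies for cleaved caspases and PARP overnight at 4 °C and with HRP secondary, then developed by ECL.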
# [6] = tested on: MDA-MB-453 xenograft tumor; test: Antitumor efficacy in MDA-MB-453 xenograft tumor model; format: in vivo, mice; settings: enzalutamide 50 mg/kg IP dose
# In short: (§1)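 Male CB.17 SCID mice were implanted s.c. with 5 × 10^6 MDA-MB-453 cells in 5 mg/ml Matrigel. At a mean tumour volume of 100 mm3, mice were randomised by tumour size. Test compound or vehicle (20% PEG400 + 6% Cremophor EL + 74% PBS) was given i.p. daily. Tumours and body weights were measured twice weekly, with volume = length × width²/2. Data are mean ± SEM, n=8.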
# [7] = Animal weight and signs of toxicity in efficacy experiment; format: in vivo; settings: entire efficacy experiment, MDA-MB-453 xenograft mice
# In short: as §1
# metastatic AR+, TNBCs = settings: phase 2, metastatic AR+ TNBC; cited from earlier work
# AR protein = format: cell-based, human; settings: MDA-MB-453 cells, combination with ARD-61 for 24 h
compound,measurement,setting,value
CC(O)(CS(=O)(=O)c1ccc(F)cc1)C(=O)Nc1ccc(C#N)c(C(F)(F)F)c1 (stereo not shown) [Bicalutamide],Clinical benefit ratio (CBR),[1],19%
same,Toxicity,[1],minimal toxicity
CNC(=O)c1ccc(N2C(=S)N(c3ccc(C#N)c(C(F)(F)F)c3)C(=O)C2(C)C)cc1F [Enzalutamide],Inhibition of cell growth,[2],minimal activity
same,Effect on cell cycle (G2/M arrest),[3],minimal effect
same,Apoptosis induction,[4],minimal apoptosis
same,"Effect on cleavage of caspase-8, −9, −3, −7 and PARP",[5],minimal effect
same,Antitumor activity,[6],very similar with that of ARD-61 at 25 mg/kg
same,Animal weight loss or other signs of toxicity,[7],No animal weight loss or other signs of toxicity
same,Progression-free survival,"metastatic AR+, TNBCs",significant improvement
"C[C@]1(O)CC[C@H]2[C@@H]3CCC4=CC(=O)CCC4=C3C=C[C@@]21C [R1881, metribolone]",Effect on AR depletion induced by ARD-61,AR protein,effectively block
